In ChEMBL document CHEMBL3751726, “A stepwise dechlorination/cross-coupling strategy to diversify the vancomycin 'in-chloride'” (2016):
≈ marks a conversion by molar mass, not a printed value.

Tests used:
Format in all cases: functional
Staphylococcus aureus [1] = experiment: Antimicrobial activity against methicillin-susceptible Staphylococcus aureus ATCC 29213 after 18 to 20 hrs by microdilution method
Method in brief: (§1)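 Standard microtiter plate-based broth microdilution assay. The top concentration tested was 64 µg/mL, so inhibition that was not reached is reported as >64 µg/mL. The strains are methicillin-susceptible S. aureus ATCC 29213 and vancomycin-susceptible E. faecalis MMX 101.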

Enterococcus faecalis [2] = experiment: Antimicrobial activity against vancomycin-resistant Enterococcus faecalis MMX 202 expressing VanB after 18 to 20 hrs by microdilution method
Enterococcus faecalis [3] = experiment: Antimicrobial activity against vancomycin-susceptible Enterococcus faecalis MMX 101 after 18 to 20 hrs by microdilution method; method in brief: as §1
Enterococcus faecalis [4] = experiment: Antimicrobial activity against vancomycin-resistant Enterococcus faecalis MMX 486 expressing VanA after 18 to 20 hrs by microdilution method
Staphylococcus aureus [5] = experiment: Antimicrobial activity against methicillin-resistant Staphylococcus aureus MMX 2002 after 18 to 20 hrs by microdilution method

SMILES: CN[C@@H](CC(C)C)C(=O)N[C@@H]1C(=O)N[C@H](CC(N)=O)C(=O)N[C@@H]2C(=O)N[C@@H]3C(=O)N[C@@H](C(=O)N[C@H](C(=O)O)c4cc(O)cc(O)c4-c4cc3ccc4O)[C@@H](O)c3ccc(c(-c4ccoc4)c3)Oc3cc2cc(c3O[C@H]2O[C@@H](CO)[C@H](O)[C@@H](O)[C@@H]2O[C@H]2C[C@](C)(N)[C@H](O)[C@H](C)O2)Oc2ccc(cc2)[C@@H]1O
- MIC (Staphylococcus aureus [1]): 64 µg/mL (≈ 44.2 µM)
- MIC (Enterococcus faecalis [2]): > 64 µg/mL
- MIC (Enterococcus faecalis [3]): > 64 µg/mL
- MIC (Enterococcus faecalis [4]): > 64 µg/mL
- MIC (Staphylococcus aureus [5]): 64 µg/mL (≈ 44.2 µM)

SMILES: CN[C@H](CC(C)C)C(=O)N[C@H]1C(=O)N[C@@H](CC(N)=O)C(=O)N[C@H]2C(=O)N[C@H]3C(=O)N[C@H](C(=O)N[C@H](C(=O)O)c4cc(O)cc(O)c4-c4cc3ccc4O)[C@H](O)c3ccc(c(Cl)c3)Oc3cc2cc(c3O[C@@H]2O[C@H](CO)[C@@H](O)[C@H](O)[C@H]2O[C@H]2C[C@](C)(N)[C@H](O)[C@H](C)O2)Oc2ccc(cc2Cl)[C@H]1O [VANCOMYCIN]
- MIC (Enterococcus faecalis [2]): 8 µg/mL (≈ 5.52 µM)
- MIC (Enterococcus faecalis [3]): 2 µg/mL (≈ 1.38 µM)
- MIC (Enterococcus faecalis [4]): > 64 µg/mL

SMILES: CN[C@@H](CC(C)C)C(=O)N[C@@H]1C(=O)N[C@H](CC(N)=O)C(=O)N[C@@H]2C(=O)N[C@@H]3C(=O)N[C@@H](C(=O)N[C@H](C(=O)O)c4cc(O)cc(O)c4-c4cc3ccc4O)[C@@H](O)c3ccc(c(Cl)c3)Oc3cc2cc(c3O[C@H]2O[C@@H](CO)[C@H](O)[C@@H](O)[C@@H]2O[C@@H]2C[C@@](C)(N)[C@@H](O)[C@@H](C)O2)Oc2ccc(cc2)[C@@H]1O
- MIC (Staphylococcus aureus [1]): 4 µg/mL (≈ 2.83 µM)
- MIC (Enterococcus faecalis [2]): 64 µg/mL (≈ 45.2 µM)
- MIC (Enterococcus faecalis [3]): 8 µg/mL (≈ 5.65 µM)
- MIC (Enterococcus faecalis [4]): > 64 µg/mL
- MIC (Staphylococcus aureus [5]): 4 µg/mL (≈ 2.83 µM)

SMILES: CN[C@@H](CC(C)C)C(=O)N[C@@H]1C(=O)N[C@H](CC(N)=O)C(=O)N[C@@H]2C(=O)N[C@@H]3C(=O)N[C@@H](C(=O)N[C@H](C(=O)O)c4cc(O)cc(O)c4-c4cc3ccc4O)[C@@H](O)c3ccc(c(-c4cccc(CN)c4)c3)Oc3cc2cc(c3O[C@@H]2O[C@H](CO)[C@@H](O)[C@H](O)[C@H]2O[C@H]2C[C@](C)(N)[C@H](O)[C@H](C)O2)Oc2ccc(cc2)[C@@H]1O
- MIC (Staphylococcus aureus [1]): > 64 µg/mL
- MIC (Enterococcus faecalis [2]): > 64 µg/mL
- MIC (Enterococcus faecalis [3]): > 64 µg/mL
- MIC (Enterococcus faecalis [4]): > 64 µg/mL
- MIC (Staphylococcus aureus [5]): > 64 µg/mL

SMILES: CC(=O)NC[C@H]1CN(c2ccc(N3CCOCC3)c(F)c2)C(=O)O1 [LINEZOLID]
- MIC (Staphylococcus aureus [5]): 1 µg/mL (≈ 2.96 µM)

SMILES: CN[C@@H](CC(C)C)C(=O)N[C@@H]1C(=O)N[C@H](CC(N)=O)C(=O)N[C@@H]2C(=O)N[C@@H]3C(=O)N[C@@H](C(=O)N[C@H](C(=O)O)c4cc(O)cc(O)c4-c4cc3ccc4O)[C@@H](O)c3ccc(c(-c4cccc(C(N)=O)c4)c3)Oc3cc2cc(c3O[C@@H]2O[C@H](CO)[C@@H](O)[C@H](O)[C@H]2O[C@H]2C[C@](C)(N)[C@H](O)[C@H](C)O2)Oc2ccc(cc2)[C@@H]1O
- MIC (Staphylococcus aureus [1]): > 64 µg/mL
- MIC (Enterococcus faecalis [2]): > 64 µg/mL
- MIC (Enterococcus faecalis [3]): > 64 µg/mL
- MIC (Enterococcus faecalis [4]): > 64 µg/mL
- MIC (Staphylococcus aureus [5]): > 64 µg/mL

SMILES: CN[C@@H](CC(C)C)C(=O)N[C@@H]1C(=O)N[C@H](CC(N)=O)C(=O)N[C@@H]2C(=O)N[C@@H]3C(=O)N[C@@H](C(=O)N[C@H](C(=O)O)c4cc(O)cc(O)c4-c4cc3ccc4O)[C@@H](O)c3ccc(c(-c4cccc(F)c4)c3)Oc3cc2cc(c3O[C@@H]2O[C@H](CO)[C@@H](O)[C@H](O)[C@H]2O[C@H]2C[C@](C)(N)[C@H](O)[C@H](C)O2)Oc2ccc(cc2)[C@@H]1O
- MIC (Staphylococcus aureus [1]): > 64 µg/mL
- MIC (Enterococcus faecalis [2]): > 64 µg/mL
- MIC (Enterococcus faecalis [3]): > 64 µg/mL
- MIC (Enterococcus faecalis [4]): > 64 µg/mL
- MIC (Staphylococcus aureus [5]): > 64 µg/mL

SMILES: CN[C@@H](CC(C)C)C(=O)N[C@@H]1C(=O)N[C@H](CC(N)=O)C(=O)N[C@@H]2C(=O)N[C@@H]3C(=O)N[C@@H](C(=O)N[C@H](C(=O)O)c4cc(O)cc(O)c4-c4cc3ccc4O)[C@@H](O)c3ccc(cc3)Oc3cc2cc(c3O[C@@H]2O[C@H](CO)[C@@H](O)[C@H](O)[C@H]2O[C@H]2C[C@](C)(N)[C@H](O)[C@H](C)O2)Oc2ccc(cc2)[C@@H]1O
- MIC (Staphylococcus aureus [1]): 8 µg/mL (≈ 5.8 µM)
- MIC (Enterococcus faecalis [2]): > 64 µg/mL
- MIC (Enterococcus faecalis [3]): 32 µg/mL (≈ 23.2 µM)
- MIC (Enterococcus faecalis [4]): > 64 µg/mL
- MIC (Staphylococcus aureus [5]): 8 µg/mL (≈ 5.8 µM)

SMILES: CCCCCC/C=C/c1cc2ccc1Oc1cc3cc(c1O[C@@H]1O[C@H](CO)[C@@H](O)[C@H](O)[C@H]1O[C@H]1C[C@](C)(N)[C@H](O)[C@H](C)O1)Oc1ccc(cc1)[C@H](O)[C@H](NC(=O)[C@@H](CC(C)C)NC)C(=O)N[C@H](CC(N)=O)C(=O)N[C@@H]3C(=O)N[C@@H]1C(=O)N[C@@H](C(=O)N[C@H](C(=O)O)c3cc(O)cc(O)c3-c3cc1ccc3O)[C@H]2O
- MIC (Staphylococcus aureus [1]): > 64 µg/mL
- MIC (Enterococcus faecalis [2]): > 64 µg/mL
- MIC (Enterococcus faecalis [3]): > 64 µg/mL
- MIC (Enterococcus faecalis [4]): > 64 µg/mL
- MIC (Staphylococcus aureus [5]): > 64 µg/mL

SMILES: CN[C@@H](CC(C)C)C(=O)N[C@@H]1C(=O)N[C@H](CC(N)=O)C(=O)N[C@@H]2C(=O)N[C@@H]3C(=O)N[C@@H](C(=O)N[C@H](C(=O)O)c4cc(O)cc(O)c4-c4cc3ccc4O)[C@@H](O)c3ccc(c(-c4ccc5[nH]ccc5c4)c3)Oc3cc2cc(c3O[C@@H]2O[C@H](CO)[C@@H](O)[C@H](O)[C@H]2O[C@H]2C[C@](C)(N)[C@H](O)[C@H](C)O2)Oc2ccc(cc2)[C@@H]1O
- MIC (Staphylococcus aureus [1]): > 64 µg/mL
- MIC (Enterococcus faecalis [2]): > 64 µg/mL
- MIC (Enterococcus faecalis [3]): > 64 µg/mL
- MIC (Enterococcus faecalis [4]): > 64 µg/mL
- MIC (Staphylococcus aureus [5]): > 64 µg/mL

SMILES: CN[C@@H](CC(C)C)C(=O)N[C@@H]1C(=O)N[C@H](CC(N)=O)C(=O)N[C@@H]2C(=O)N[C@@H]3C(=O)N[C@@H](C(=O)N[C@H](C(=O)O)c4cc(O)cc(O)c4-c4cc3ccc4O)[C@@H](O)c3ccc(c(-c4ccc(-c5ccccc5)cc4)c3)Oc3cc2cc(c3O[C@@H]2O[C@H](CO)[C@@H](O)[C@H](O)[C@H]2O[C@H]2C[C@](C)(N)[C@H](O)[C@H](C)O2)Oc2ccc(cc2)[C@@H]1O
- MIC (Staphylococcus aureus [1]): > 64 µg/mL
- MIC (Enterococcus faecalis [2]): > 64 µg/mL
- MIC (Enterococcus faecalis [3]): > 64 µg/mL
- MIC (Enterococcus faecalis [4]): > 64 µg/mL
- MIC (Staphylococcus aureus [5]): > 64 µg/mL
